Source: BindingDB's records for doi:10.1021/jm00089a014 (Genentech, 1992)
pIC50: −log10 of the molar value. *1 amine or outer side, *2 acyl side, *3 side chain or, on linkers, in order; H or OH if unused. Where a SMILES comes first, the peptide text is derived from it. Bridges are numbered along the chain shown (N, C = ends). [ ]: non-standard residue; d: D form. Cys(O)(CH2CO) = O=C([C@H](C[S+]([O-])CC(=O)[*:3])N[*:1])[*:2]

biological target: Integrin alpha-IIb/beta-3 (Homo sapiens, UniProt P08514+P05106); experiment: Inhibition of ADP-induced platelet aggregation in human platelet-rich plasma
Summary of the method: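 Human blood drawn into 3.8% sodium citrate (9:1); PRP from 180g spin, 12 min, 22 °C; count adjusted to 3 × 10^8/mL with PPP. PRP preincubated with test sample 5 min at 37 °C in aggregometer, then ADP 17.2 µM final. Inhibition from transmittance change at 5 min versus no-sample maximum; 12-14 concentrations over ~200-fold range; IC50 by four-parameter fit; n ≥ 3.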

Sequence of Integrin alpha-IIb/beta-3 (P05106 27-788 limits assumed): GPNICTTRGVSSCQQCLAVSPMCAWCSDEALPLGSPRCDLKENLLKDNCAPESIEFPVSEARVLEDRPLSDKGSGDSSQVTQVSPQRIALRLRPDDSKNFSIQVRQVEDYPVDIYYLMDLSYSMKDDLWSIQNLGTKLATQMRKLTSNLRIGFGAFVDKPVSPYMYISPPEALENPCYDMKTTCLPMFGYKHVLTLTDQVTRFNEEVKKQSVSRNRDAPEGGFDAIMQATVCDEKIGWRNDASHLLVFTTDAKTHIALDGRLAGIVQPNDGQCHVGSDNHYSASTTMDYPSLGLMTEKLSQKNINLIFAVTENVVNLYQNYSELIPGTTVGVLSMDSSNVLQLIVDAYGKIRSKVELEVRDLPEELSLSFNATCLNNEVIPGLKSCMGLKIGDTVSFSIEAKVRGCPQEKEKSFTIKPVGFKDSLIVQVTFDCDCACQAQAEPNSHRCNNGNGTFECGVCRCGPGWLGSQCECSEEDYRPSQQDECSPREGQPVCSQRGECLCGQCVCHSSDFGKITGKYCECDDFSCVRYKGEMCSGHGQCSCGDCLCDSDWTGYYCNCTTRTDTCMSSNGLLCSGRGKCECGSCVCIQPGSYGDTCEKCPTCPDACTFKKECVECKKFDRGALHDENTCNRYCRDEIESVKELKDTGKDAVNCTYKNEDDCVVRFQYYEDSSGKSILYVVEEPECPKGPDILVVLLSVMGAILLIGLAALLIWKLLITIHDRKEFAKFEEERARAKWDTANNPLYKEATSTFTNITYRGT
Sequence of Integrin alpha-IIb/beta-3 (P08514 32-887 limits assumed): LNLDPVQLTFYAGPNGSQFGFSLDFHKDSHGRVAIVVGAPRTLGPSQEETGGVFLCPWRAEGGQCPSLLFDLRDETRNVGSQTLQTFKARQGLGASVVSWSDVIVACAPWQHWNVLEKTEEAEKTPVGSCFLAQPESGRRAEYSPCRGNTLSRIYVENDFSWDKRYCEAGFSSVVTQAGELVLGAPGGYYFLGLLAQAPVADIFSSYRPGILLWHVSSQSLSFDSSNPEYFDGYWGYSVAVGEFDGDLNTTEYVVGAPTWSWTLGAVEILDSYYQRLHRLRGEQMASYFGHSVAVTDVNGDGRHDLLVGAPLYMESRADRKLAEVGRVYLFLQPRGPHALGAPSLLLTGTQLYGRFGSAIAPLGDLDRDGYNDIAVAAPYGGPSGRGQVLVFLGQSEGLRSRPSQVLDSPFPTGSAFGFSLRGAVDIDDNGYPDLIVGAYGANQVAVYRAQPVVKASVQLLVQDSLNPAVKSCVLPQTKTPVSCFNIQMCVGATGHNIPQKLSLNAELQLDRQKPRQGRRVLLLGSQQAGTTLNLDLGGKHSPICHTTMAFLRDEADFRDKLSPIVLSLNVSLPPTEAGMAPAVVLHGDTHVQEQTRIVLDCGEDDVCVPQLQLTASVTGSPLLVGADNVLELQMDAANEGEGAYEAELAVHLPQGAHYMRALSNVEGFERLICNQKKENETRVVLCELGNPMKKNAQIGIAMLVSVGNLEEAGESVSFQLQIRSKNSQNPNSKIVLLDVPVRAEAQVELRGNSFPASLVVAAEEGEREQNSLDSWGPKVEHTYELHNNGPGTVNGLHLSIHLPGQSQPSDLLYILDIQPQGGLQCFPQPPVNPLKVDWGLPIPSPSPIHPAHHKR
Sequence of Integrin alpha-IIb/beta-3 (P08514 891-1039 limits assumed): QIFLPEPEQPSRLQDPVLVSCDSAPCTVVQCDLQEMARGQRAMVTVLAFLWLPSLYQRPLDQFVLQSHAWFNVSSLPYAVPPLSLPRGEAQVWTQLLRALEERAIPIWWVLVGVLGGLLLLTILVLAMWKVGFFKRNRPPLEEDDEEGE

Point of comparison: `N=C(N)NCCC[C@@H]1NC(=O)[C@H](CCC(=O)O)NC(=O)CSC[C@@H](C(=O)O)NC(=O)[C@H](CC(=O)O)NC(=O)CNC1=O`, pIC50 5.34. Against it:
- N=C(N)NCCC[C@@H]1NC(=O)[C@@H](Cc2ccc(O)cc2)NC(=O)C[S+]([O-])C[C@@H](C(=O)O)NC(=O)[C@H](CC(=O)O)NC(=O)CNC1=O (stereo partly drawn) — 1.58 log units higher, 6.92
- N=C(N)NCCC[C@@H]1NC(=O)[C@H](CCCCN)NC(=O)C[S+]([O-])C[C@@H](C(=O)O)NC(=O)[C@H](CC(=O)O)NC(=O)CNC1=O (stereo partly drawn) (KRGD[Cys(O)(CH2CO)]-OH; lactam N-5) — 0.21 log units higher, 5.55
- CC(C)C[C@@H]1NC(=O)C[S+]([O-])C[C@@H](C(=O)O)NC(=O)[C@H](CC(=O)O)NC(=O)CNC(=O)[C@H](CCCNC(=N)N)NC1=O (stereo partly drawn) (LRGD[Cys(O)(CH2CO)]-OH; lactam N-5) — 1.66 log units higher, 7.00
- N=C(N)NCCC[C@@H]1NC(=O)[C@H](CC(N)=O)NC(=O)C[S+]([O-])C[C@@H](C(=O)O)NC(=O)[C@H](CC(=O)O)NC(=O)CNC1=O (stereo partly drawn) — 1.00 log units higher, 6.34
- C[C@@H](O)[C@@H]1NC(=O)CSC[C@@H](C(=O)O)NC(=O)[C@H](CC(=O)O)NC(=O)CNC(=O)[C@H](CCCN=C(N)N)NC1=O — 1.28 log units higher, 6.62
- N=C(N)NCCC[C@@H]1NC(=O)[C@H](Cc2ccccc2)NC(=O)CSC[C@@H](C(=O)O)NC(=O)[C@H](CC(=O)O)NC(=O)CNC1=O — 1.32 log units higher, 6.66
- N=C(N)NCCC[C@H](N)C(=O)NCC(=O)N[C@@H](CC(=O)O)C(=O)N[C@@H](Cc1ccc(O)cc1)C(=O)O (H-RGDY-OH) — 1.31 log units lower, 4.03
- N=C(N)NCCC[C@@H]1NC(=O)CNC(=O)C(c2ccc(C(F)(F)F)cc2)SC[C@@H](C(=O)O)NC(=O)[C@H](CC(=O)O)NC(=O)CNC1=O (stereo partly drawn) — 0.71 log units higher, 6.05
- N=C(N)NCCC[C@H](NC(=O)CN)C(=O)NCC(=O)N[C@@H](CC(=O)O)C(=O)N[C@@H](Cc1ccc(O)cc1)C(=O)O (H-GRGDY-OH) — 1.57 log units lower, 3.77
- N=C(N)NCCC[C@@H]1NC(=O)[C@@H](Cc2c[nH]c3ccccc23)NC(=O)CSC[C@@H](C(=O)O)NC(=O)[C@H](CC(=O)O)NC(=O)CNC1=O — within 0.2 log units, 5.32
- CC(=O)NCC(=O)N[C@@H](CCCNC(=N)N)C(=O)NCC(=O)N[C@@H](CC(=O)O)C(=O)N[C@H](C(N)=O)C(C)C (Ac-GRGDV-NH2) — lower, < 3.30
- CCC1SC[C@@H](C(=O)O)NC(=O)[C@H](CC(=O)O)NC(=O)CNC(=O)[C@H](CCCNC(=N)N)NC(=O)CNC1=O (stereo partly drawn) — within 0.2 log units, 5.31
- N=C(N)NCCC[C@@H]1NC(=O)CNC(=O)CCSC[C@@H](C(=O)O)NC(=O)[C@H](CC(=O)O)NC(=O)CNC1=O — 1.15 log units lower, 4.19
- N=C(N)NCCC[C@@H]1NC(=O)[C@H](CCCN)NC(=O)CSC[C@@H](C(=O)O)NC(=O)[C@H](CC(=O)O)NC(=O)CNC1=O — 1.26 log units higher, 6.60
- N=C(N)NCCC[C@@H]1NC(=O)[C@@H](Cc2ccc(O)cc2)NC(=O)CS(=O)(=O)C[C@@H](C(=O)O)NC(=O)[C@H](CC(=O)O)NC(=O)CNC1=O — 1.34 log units higher, 6.68
- CC(C)[C@@H]1NC(=O)CSC[C@@H](C(=O)O)NC(=O)[C@H](CC(=O)O)NC(=O)CNC(=O)[C@H](CCCNC(=N)N)NC1=O — 1.76 log units higher, 7.10
- N=C(N)NCCC[C@@H]1NC(=O)[C@H](Cc2cnc[nH]2)NC(=O)CSC[C@@H](C(=O)O)NC(=O)[C@H](CC(=O)O)NC(=O)CNC1=O — 0.93 log units higher, 6.27
- N=C(N)NCCC[C@@H]1NC(=O)CCNC(=O)CSC[C@@H](C(=O)O)NC(=O)[C@H](CC(=O)O)NC(=O)CNC1=O — 0.88 log units lower, 4.46
- CC(C)[C@H]1NC(=O)CSC[C@@H](C(=O)O)NC(=O)[C@H](CC(=O)O)NC(=O)CNC(=O)[C@H](CCCNC(=N)N)NC1=O — 0.28 log units lower, 5.06
- N=C(N)NCCC[C@@H]1NC(=O)[C@H](CO)NC(=O)CSC[C@@H](C(=O)O)NC(=O)[C@H](CC(=O)O)NC(=O)CNC1=O — 0.98 log units higher, 6.32
- NC(N)=NCCC[C@H](N)C(=O)NCC(=O)N[C@@H](CC(=O)O)C(=O)N[C@@H](Cc1ccccc1)C(=O)O (H-RGDF-OH) — 0.97 log units lower, 4.37
- N=C(N)NCCC[C@@H]1NC(=O)CNC(=O)[C@@H](Cc2ccccc2)SC[C@@H](C(=O)O)NC(=O)[C@H](CC(=O)O)NC(=O)CNC1=O — within 0.2 log units, 5.15
- N=C(N)NCCC[C@@H]1NC(=O)[C@H](Cc2ccc(O)cc2)NC(=O)C[S+]([O-])C[C@@H](C(N)=O)NC(=O)[C@H](CC(=O)O)NC(=O)CNC1=O (stereo partly drawn) (YRGD[Cys(O)(CH2CO)]-NH2; lactam N-5) — 1.36 log units higher, 6.70
- N=C(N)NCCC[C@@H]1NC(=O)CSC[C@@H](C(=O)O)NC(=O)[C@H](CC(=O)O)NC(=O)CNC1=O ({CH2CO}-RGDC-OH; thioether N-4) — not separable, < 5.70
- N=C(N)NCCC[C@@H]1NC(=O)[C@@H](Cc2ccccc2)NC(=O)C[S+]([O-])C[C@@H](C(=O)O)NC(=O)[C@H](CC(=O)O)NC(=O)CNC1=O (stereo partly drawn) — 1.02 log units higher, 6.36
- N=C(N)NCCC[C@@H]1NC(=O)CNC(=O)C[S+]([O-])C[C@@H](C(=O)O)NC(=O)[C@H](CC(=O)O)NC(=O)CNC1=O (stereo partly drawn) — 1.09 log units higher, 6.43
- N=C(N)NCCC[C@@H]1NC(=O)CNC(=O)[C@H](Cc2ccccc2)SC[C@@H](C(=O)O)NC(=O)[C@H](CC(=O)O)NC(=O)CNC1=O — 0.38 log units higher, 5.72
